{"source": "ChEMBL document CHEMBL4334464", "about": "“From Phenylthiazoles to Phenylpyrazoles: Broadening the Antibacterial Spectrum toward Carbapenem-Resistant Bacteria” (J Med Chem, 2019)", "key": {"[1]": {"test": "Half life in human liver microsomes in presence of NADPH by LC/MS/MS analysis", "assay_type": "ADME, Microsome"}, "[2]": {"tested_on": "Enterococcus faecalis", "test": "Ratio of MBC to MIC for vancomycin-resistant Enterococcus faecalis ATCC 51299 clinical isolates", "assay_type": "functional"}, "[3]": {"tested_on": "Escherichia coli", "test": "Antimicrobial activity against Escherichia coli JW55031 harboring deltatolC mutant after 18 to 20 hrs in aerobic condition by CLSI protocol based broth microdilution assay", "assay_type": "functional"}, "[4]": {"tested_on": "Salmonella enteritidis", "test": "Ratio of MBC to MIC for Salmonella enteritidis ATCC 14028 clinical isolates", "assay_type": "functional, Salmonella enterica subsp. enterica serovar Enteritidis"}, "[5]": {"tested_on": "Pseudomonas aeruginosa", "test": "microbe, parasite or virus in culture", "settings": "ATCC 25619"}, "[6]": {"tested_on": "Pseudomonas aeruginosa", "test": "Ratio of MBC to MIC for Pseudomonas aeruginosa ATCC 9027 clinical isolates", "assay_type": "functional"}, "[7]": {"tested_on": "Escherichia coli", "test": "microbe, parasite or virus in culture", "settings": "ATCC 1411"}, "[8]": {"tested_on": "Salmonella enterica", "test": "Antibacterial activity against Salmonella enterica NR-170 clinical isolates after 18 to 20 hrs in aerobic condition by CLSI-based broth microdilution assay", "assay_type": "functional"}, "[9]": {"test": "Stability in human liver microsomes assessed as compound remaining measured immediately in presence of NADPH by LC/MS/MS analysis", "assay_type": "ADME, Microsome", "settings": "read-out: Stability", "in_short": "(§1)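 Two independent runs (1st and 2nd) were done at each time point, and the mean percent remaining is reported. Incubations were run both with and without NADPH. Half-life and intrinsic clearance (Clint) were derived from the time-course data.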"}, "[10]": {"target": "T1, Ditrans,polycis-undecaprenyl-diphosphate synthase ((2E,6E)-farnesyl-diphosphate specific) (Escherichia coli (strain K12)) (UniProt P60472)", "T1 sequence (whole entry)": "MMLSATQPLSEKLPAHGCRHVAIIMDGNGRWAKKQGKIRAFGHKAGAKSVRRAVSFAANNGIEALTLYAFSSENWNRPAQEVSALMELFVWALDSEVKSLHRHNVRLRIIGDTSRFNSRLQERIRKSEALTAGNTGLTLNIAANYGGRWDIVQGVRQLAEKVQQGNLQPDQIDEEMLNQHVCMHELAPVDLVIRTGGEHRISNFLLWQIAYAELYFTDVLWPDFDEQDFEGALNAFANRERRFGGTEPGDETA", "test": "Inhibition of Escherichia coli UPPS using FPP/IPP as substrate preincubated for 30 mins followed by substrates addition and measured after 30 mins by malachite green reagent based assay"}, "[11]": {"tested_on": "Klebsiella pneumoniae", "test": "Antibacterial activity against carbapenem-resistant Klebsiella pneumoniae ATCC BAA-1705 clinical isolates after 18 to 20 hrs in aerobic condition by CLSI-based broth microdilution assay", "assay_type": "functional"}, "[12]": {"test": "Stability in human liver microsomes assessed as compound remaining measured immediately in absence of NADPH by LC/MS/MS analysis", "assay_type": "ADME, Microsome", "settings": "read-out: Stability", "in_short": "as §1"}, "[13]": {"tested_on": "Staphylococcus aureus", "test": "Antibacterial activity against Methicillin-sensitive Staphylococcus aureus NRS107 clinical isolates after 18 to 20 hrs in aerobic condition by CLSI protocol based broth microdilution assay", "assay_type": "functional"}, "[14]": {"test": "Intrinsic clearance in human liver microsomes in presence of NADPH by LC/MS/MS analysis", "assay_type": "ADME, Microsome", "settings": "read-out: CLH"}, "[15]": {"tested_on": "Escherichia coli", "test": "Ratio of MBC to MIC for Escherichia coli ATCC 1411 clinical isolates", "assay_type": "functional"}, "[16]": {"tested_on": "Acinetobacter baumannii", "test": "Ratio of MBC to MIC for Acinetobacter baumannii ATCC BAA 1141 clinical isolates", "assay_type": "functional"}, "[17]": {"tested_on": "Streptococcus pneumoniae", "test": "Antibacterial activity against methicillin-resistant Streptococcus pneumoniae ATCC 700677 clinical isolates after 18 to 20 hrs by CLSI-based broth microdilution assay", "assay_type": "functional"}, "[18]": {"tested_on": "Pseudomonas aeruginosa", "test": "Antibacterial activity against Pseudomonas aeruginosa ATCC 15442 clinical isolates after 18 to 20 hrs in aerobic condition by CLSI-based broth microdilution assay", "assay_type": "functional"}, "[19]": {"tested_on": "Listeria monocytogenes", "test": "Ratio of MBC to MIC for Listeria monocytogenes ATCC 19111 clinical isolates", "assay_type": "functional"}, "[20]": {"tested_on": "Streptococcus pneumoniae", "test": "Ratio of MBC to MIC for […] Streptococcus pneumoniae ATCC 700677 clinical isolates", "assay_type": "functional"}, "[21]": {"tested_on": "Acinetobacter baumannii", "test": "microbe, parasite or virus in culture", "settings": "ATCC BAA 1747"}, "[22]": {"tested_on": "Enterococcus faecium", "test": "Ratio of MBC to MIC for vancomycin-resistant Enterococcus faecium ATCC 700221 clinical isolates", "assay_type": "functional"}, "[23]": {"test": "Stability in human liver microsomes assessed as compound remaining incubated for 15 mins in presence of NADPH by LC/MS/MS analysis", "assay_type": "ADME, Microsome", "settings": "read-out: Stability", "in_short": "as §1"}, "[24]": {"tested_on": "Clostridioides difficile", "test": "Ratio of MBC to MIC for Clostridium difficile ATCC BAA 1870", "assay_type": "functional"}, "[25]": {"tested_on": "Staphylococcus aureus", "test": "Bactericidal activity against methicillin-resistant Staphylococcus aureus NRS123-USA400 clinical isolates at 5 times MIC incubated over 24 hrs followed by replating on tryptic soy agar plate and further incubated for 18 to 20 hrs by time kill assay", "assay_type": "functional, organism-based"}, "[26]": {"tested_on": "Staphylococcus aureus", "test": "Antibiofilm activity against methicillin-resistant Staphylococcus aureus NRS384-USA300 clinical isolates assessed as inhibition of biofilm formation at 0.5 times MIC incubated for 24 hrs by crystal violet staining based spectrophotometric method relative to control", "assay_type": "functional"}, "[27]": {"tested_on": "Escherichia coli", "test": "Ratio of MBC to MIC for Escherichia coli BW25113 clinical isolates", "assay_type": "functional"}, "[28]": {"tested_on": "Staphylococcus aureus", "test": "Antibacterial activity against Methicillin-resistant Staphylococcus aureus NRS123-USA400 clinical isolates after 18 to 20 hrs in aerobic condition by CLSI protocol based broth microdilution assay", "assay_type": "functional"}, "[29]": {"test": "Half life in human liver microsomes in absence of NADPH by LC/MS/MS analysis", "assay_type": "ADME, Microsome"}, "[30]": {"tested_on": "Klebsiella pneumoniae", "test": "Antibacterial activity against Klebsiella pneumoniae BAA-1706 clinical isolates after 18 to 20 hrs in aerobic condition by CLSI-based broth microdilution assay", "assay_type": "functional"}, "[31]": {"tested_on": "Streptococcus pneumoniae", "test": "Antibacterial activity against cephalosporin-resistant Streptococcus pneumoniae ATCC 51916 clinical isolates after 18 to 20 hrs by CLSI-based broth microdilution assay", "assay_type": "functional"}, "[32]": {"tested_on": "Escherichia coli", "test": "Antibacterial activity against Escherichia coli ATCC 25922 clinical isolates after 18 to 20 hrs in aerobic condition by CLSI-based broth microdilution assay", "assay_type": "functional"}, "[33]": {"tested_on": "Klebsiella pneumoniae", "test": "Antibacterial activity against carbapenem-resistant Klebsiella pneumoniae ATCC BAA-2146 clinical isolates after 18 to 20 hrs in aerobic condition by CLSI-based broth microdilution assay", "assay_type": "functional"}, "[34]": {"tested_on": "Pseudomonas aeruginosa", "test": "Antibacterial activity against carbapenem-resistant Pseudomonas aeruginosa ATCC 1744 clinical isolates after 18 to 20 hrs in aerobic condition by CLSI-based broth microdilution assay", "assay_type": "functional"}, "[35]": {"tested_on": "Acinetobacter baumannii", "test": "Antibacterial activity against Acinetobacter baumannii NR 17786 clinical isolates after 18 to 20 hrs in aerobic condition by CLSI-based broth microdilution assay", "assay_type": "functional"}, "[36]": {"tested_on": "Staphylococcus epidermidis", "test": "Ratio of MBC to MIC for Staphylococcus epidermidis NRS101 clinical isolates", "assay_type": "functional"}, "[37]": {"tested_on": "Clostridioides difficile", "test": "Antibacterial activity against Clostridium difficile ATCC BAA 1870 incubated for 48 hrs in anaerobic condition by CLSI-based broth microdilution assay", "assay_type": "functional", "settings": "ATCC BAA 1870, 48 h"}, "[38]": {"tested_on": "Staphylococcus aureus", "test": "Antibacterial activity against methicillin-resistant Staphylococcus aureus NRS384-USA300 clinical isolates after 18 to 20 hrs in aerobic condition by CLSI protocol based broth microdilution assay", "assay_type": "functional"}}, "note": "The source made the active and inactive calls. No cut-off for these calls is given here."}
{"smiles": "C/C(=N\\NC(=N)N)c1cnn(-c2ccc(C#CC3CCCC3)cc2)c1C", "values": [{"measurement": "half-life", "setting": "[1]", "value": 3.23, "unit": "h"}, {"measurement": "Ratio", "setting": "[2]", "value": "<3"}, {"measurement": "MIC", "setting": "[3]", "value": 2, "unit": "µg/mL"}, {"measurement": "Ratio", "setting": "[4]", "value": ">=1"}, {"measurement": "MIC", "setting": "[5]", "value": 16, "unit": "µg/mL"}, {"measurement": "Ratio", "setting": "[6]", "value": ">=1"}, {"measurement": "MIC", "setting": "[7]", "value": 8, "unit": "µg/mL"}, {"measurement": "MIC", "setting": "[8]", "value": 8, "unit": "µg/mL"}, {"measurement": "remaining at 0 min", "setting": "[9]", "value": 100, "unit": "%"}, {"measurement": "inhibition", "setting": "[10]", "value": "inactive"}, {"measurement": "MIC", "setting": "[11]", "value": 8, "unit": "µg/mL"}, {"measurement": "remaining at 0 min", "setting": "[12]", "value": 100, "unit": "%"}, {"measurement": "MIC", "setting": "[13]", "value": 1, "unit": "µg/mL"}, {"measurement": "microsomal CLint", "setting": "[14]", "value": 35.8, "unit": "µL/min/mg"}, {"measurement": "Ratio", "setting": "[15]", "value": ">=1"}, {"measurement": "Ratio", "setting": "[16]", "value": ">=1"}, {"measurement": "MIC", "setting": "[17]", "value": 0.5, "unit": "µg/mL"}, {"measurement": "MIC", "setting": "[18]", "value": 32, "unit": "µg/mL"}, {"measurement": "Ratio", "setting": "[19]", "value": "<3"}, {"measurement": "Ratio", "setting": "[20]", "value": "<3"}, {"measurement": "MIC", "setting": "[21]", "value": 4, "unit": "µg/mL"}, {"measurement": "Ratio", "setting": "[22]", "value": "<3"}, {"measurement": "remaining at 0.25 h", "setting": "[23]", "value": 93, "unit": "%"}, {"measurement": "Ratio", "setting": "[24]", "value": "<3"}, {"measurement": "Activity", "setting": "[25]", "value": "Active"}, {"measurement": "inhibition (INH)", "setting": "[26]", "value": 31, "unit": "%"}, {"measurement": "Ratio", "setting": "[27]", "value": ">=1"}, {"measurement": "MIC", "setting": "[28]", "value": 2, "unit": "µg/mL"}, {"measurement": "half-life", "setting": "[29]", "value": 8.42, "unit": "h"}, {"measurement": "MIC", "setting": "[30]", "value": 4, "unit": "µg/mL"}, {"measurement": "MIC", "setting": "[31]", "value": 1, "unit": "µg/mL"}, {"measurement": "MIC", "setting": "[32]", "value": 4, "unit": "µg/mL"}, {"measurement": "MIC", "setting": "[33]", "value": 16, "unit": "µg/mL"}, {"measurement": "MIC", "setting": "[34]", "value": 16, "unit": "µg/mL"}, {"measurement": "MIC", "setting": "[35]", "value": 8, "unit": "µg/mL"}, {"measurement": "Ratio", "setting": "[36]", "value": "<3"}, {"measurement": "MIC", "setting": "[37]", "value": 1, "unit": "µg/mL"}, {"measurement": "MIC", "setting": "[38]", "value": 1, "unit": "µg/mL"}]}
